# Screens: PubChem, Sanford-Burnham Center for Chemical Genomics
# Only some compounds are listed: those with a hit (about 1.5% of all), similar ones and a draw of the others.
# APJ antagonist: blocks the human apelin receptor APJ. 0.32% of 330,000 active. AID 2521. inhibition, % at 20 µM. CHO-K1 APJ beta-arrestin complementation, luminescence;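 active means inhibition above about 40% at 20 µM, limit read from the data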;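 further: cells challenged with 10 nM apelin-13 agonist together with compound; plate controls were apelin-13 plus DMSO wells for no effect and DMSO wells lacking apelin-13 for full effect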
# Target sequence (P35414 whole entry, looked up): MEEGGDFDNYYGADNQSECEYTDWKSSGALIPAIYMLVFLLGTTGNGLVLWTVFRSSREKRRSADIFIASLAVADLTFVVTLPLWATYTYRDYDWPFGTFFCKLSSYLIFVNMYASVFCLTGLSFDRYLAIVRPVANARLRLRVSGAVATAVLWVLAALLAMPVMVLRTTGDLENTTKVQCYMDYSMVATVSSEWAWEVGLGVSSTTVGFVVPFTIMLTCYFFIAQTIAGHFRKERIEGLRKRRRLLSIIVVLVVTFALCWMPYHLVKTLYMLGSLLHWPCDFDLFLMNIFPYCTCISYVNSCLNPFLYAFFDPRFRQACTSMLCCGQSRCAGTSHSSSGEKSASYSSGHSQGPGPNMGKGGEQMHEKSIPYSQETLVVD
# EBI2 block: EBI2 (human) antagonism; P32249; EBI2 beta-arrestin recruitment, luminescence, 7a,25-OHC stimulated; inhibition, % at 5 µM; 0.81% of 360,000 active; AID 651636; in the data active means inhibition above about 38%;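 further: enzyme fragment complementation signal reports receptor beta-arrestin coupling in cells; 0% = agonist plus DMSO wells and 100% = wells without agonist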
# CXCR6 block: CXCR6 (human) receptor inhibition | inhibition, % at 20 µM | AID 602244 | CHO-K1 PathHunter CXCR6 beta-arrestin, luminescence | O00574 | 0.36% of 360,000 active; in the data active means inhibition above about 34%, passing the limit was not always enough;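 further: antagonist mode with CXCL16 agonist at 10 nM final; 0% = 10 nM CXCL16 with DMSO and 100% = unstimulated wells without agonist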
# CCR6 antag: antagonists of human CCR6 receptor. CHO-K1 CCR6 PathHunter beta-arrestin, luminescence, CCL20-stimulated. inhibition, % at 20 µM. 0.49% of 340,000 active. P51684;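 active means compounds whose inhibition of the agonist-driven luminescence signal at 20 µM reaches about 50%, limit read from the data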;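 further: cells stimulated with CCL20 at 14 nM final; plate controls were DMSO with CCL20 for no effect and DMSO without agonist for full effect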
# APJ ag: agonists of human APJ apelin receptor; P35414; CHO-K1 APJ PathHunter beta-arrestin, luminescence; 0% DMSO wells, 100% apelin; AID 2520; activation, % at 20 µM; 0.11% of 330,000 active;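 active means activation more than six SD over the plate average, tested at 20 µM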;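 further: 0% = DMSO alone and 100% = apelin-13 at 10 nM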
#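 system = engineered CHO-K1 APJ arrestin reporter cells | input = 1000 cells per well | timing = overnight seeding, 90 min compound at 25 °C, 1 h detection | measured by = enzyme-fragment complementation luminescence | read-out = beta-arrestin recruitment to APJ as agonist activity, luminescent signal | control set = negative DMSO alone, positive Apelin-13 at 10 nM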
# EBI2 antag conf: EBI2 (human) antagonism, single concentration confirmation | inhibition, % at 5 µM | 29% of 2,400 active | shares compounds with EBI2 block | EBI2 beta-arrestin luminescence, 7a,25-OHC antagonism;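 active means inhibition of at least 50%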
# EBI2 ag: activates EBI2, counter-screen for EBI2 antagonists; shares compounds with EBI2 block; EBI2-expressing cells, agonist mode, luminescence, 60 min; 0% vehicle, 100% 7α,25-dihydroxycholesterol control; activation, % at 5 µM; 2,400 tested, under 10 active;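 active means activation of at least 50%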
# bGal cs: inhibits E. coli beta-galactosidase, counter-screen for EBI2 antagonists; shares compounds with EBI2 block; purified beta-galactosidase, luminescent Galacton Star, 15 min; 1% of 2,400 active; inhibition, % at 5 µM; AID 652176;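 active means replicate-average signal at least 3 plate SD below neutral wells, shown as high inhibition, flagging enzyme-inhibiting false positives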;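 further: 0% = DMSO wells with enzyme and 100% = wells lacking enzyme; higher means stronger loss of beta-gal luminescence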
# The depositor's hits bear a star; . = no result given.
SMILES,APJ antagonist,EBI2 block,CXCR6 block,CCR6 antag,APJ ag,EBI2 antag conf,EBI2 ag,bGal cs
COc1ccc(C2=CC(=O)C[C@H](c3ccc(F)cc3)C2)cc1F,11,34,3,20,-5,.,.,.
Cn1c(=O)n(C)c2cc([N+](=O)[O-])c(N3CCN(C(=O)c4cccc(F)c4)CC3)cc21,17,13,18,22,-5,.,.,.
Cn1cc(C(C[N+](=O)[O-])c2ccccc2)c2ccccc21 (stereo unspecified),-5,2,-1,18,-1,.,.,.
CCCCn1nnnc1C(c1ccccc1OC(F)(F)F)N1CCN(C/C=C/c2ccccc2)CC1 (stereo unspecified),.,68*,19,.,.,58*,0,8
CC1CCCCN1C(=O)CSc1nc(C2CC2)nc2ccccc12 (stereo unspecified),18,13,-9,13,-3,.,.,.
CS(=O)(=O)c1ccc2nc(NC(=O)CN3CCC(Cc4ccccc4)CC3)sc2c1,-4,1,-6,28,-4,.,.,.
CCCS(=O)(=O)NC(=O)C1(C)CCN(C(=O)c2cccnc2Oc2ccccc2)C1 (stereo unspecified),.,-6,0,.,.,.,.,.
COC(=O)c1cc(=O)n(Cc2ccc(F)cc2)c(=Nc2ccccc2)s1,8,60*,15,26,-4,62*,0,7
Cc1ccc2oc(=O)c3cnn(CC(=O)N4CCc5ccccc5C4)c3c2c1,23,47*,4,15,-1,15,-1,-13
COc1ccc(C2CC(c3ccccc3)=NN2C(=O)COC(=O)C2(C)CC2(Cl)Cl)cc1 (stereo unspecified),7,6,-1,14,-2,.,.,.
CCCCN=c1sc(C(=O)OC)cc(=O)n1CCCC,11,34,-1,6,1,.,.,.
Cc1cc(Cl)ccc1NNC(=O)c1c(C)noc1C,-14,-10,-11,-9,-2,.,.,.
C/C(=N\NC(=O)c1c[nH]c2ccccc12)c1ccccn1,-40,7,-4,0,5,.,.,.
CCCCc1c(Cc2cccc(F)c2)ncn1CCc1ccccc1OC,.,16,0,.,.,.,.,.
CC1(C(=O)NCc2ccc3c(c2)OCO3)CCN1C(=O)Cc1ccc(Cl)cc1Cl (stereo unspecified),.,-1,0,.,.,.,.,.
COc1ccc(N2CCN(C(=O)c3ccc(CNS(=O)(=O)c4ccc(C)cc4)cc3)CC2)cc1,-6,3,3,9,-5,.,.,.
O=C(CSc1nnc(-c2ccc(O)cc2)n1Cc1ccccc1)NNC(=O)c1ccc(Br)cc1,-6,89*,2,2,-3,87*,-1,-7
COc1ccc(OCC(=O)N2CCN(C(=O)COc3ccc(Br)cc3)CC2)cc1,0,80*,4,5,0,56*,0,9
Cc1nn(-c2ccccc2)c(C)c1NC(=O)COc1cc(F)ccc1[N+](=O)[O-],5,-3,-16,7,0,.,.,.
CN(CC(=O)Nc1ccc(Cl)cc1)C(=O)c1cccc(S(=O)(=O)N2CCN(Cc3ccccc3)CC2)c1,-8,62*,-10,11,13,32,-2,-12
CCCc1ccc2oc(C(=O)N3CCNC(=O)C3CC(=O)OC)c(C)c2c1 (stereo unspecified),-6,-8,-3,2,14,.,.,.
COc1cc2c(cc1OC)C(c1ccc(-c3ccc(Cl)cc3Cl)o1)=NCC2,-5,74*,-3,-1,-1,66*,-1,-17
O=C(CN1CCN(S(=O)(=O)c2ccc(Cl)cc2)CC1)Nc1ccc2c(c1)OCO2,1,11,-3,4,-1,.,.,.
Cc1cccc(C)c1NC(=O)CN1C(=O)NC(C)(C2CC2)C1=O (stereo unspecified),11,-4,4,8,-1,.,.,.
COc1ccc(N2CCN(C(=O)COc3ccc4ccccc4c3)CC2)cc1,21,85*,4,-2,-2,35,1,5
COc1ccc(OCC(O)CNC(=O)c2ccc(Br)cc2)cc1 (stereo unspecified),-13,53*,3,21,-2,36,1,9
